Molecules are shown by their SMILES. The source made the active and inactive calls. The rule behind the calls is not given here.

One may read the CC50 as the concentration that lowers cell viability or growth by half. As a reminder, the EC50 is the concentration at which the effect is half-maximal.

System in the first series: not listed separately
The series can be described thus: Cytotoxicity against mock-infected human MT4 cells assessed as reduction in cell viability after 96 hrs by MTT assay. Format: cell-based.
Settings: not given
A digest of the protocol: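 Exponentially growing MT-4 cells seeded at 1 × 10^5 cells/mL in RPMI-1640 with 10% FCS, penicillin and streptomycin, with or without serial compound dilutions. Incubated at 37 °C, 5% CO2; viability read by MTT after 96 h. CC50 is the concentration reducing mock-infected cell viability by 50%.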
A general note: Tetrazolium dyes change colour on reduction, which living cells bring about.
Consider `Fc1ccc(N2CCN(/C=C/N=N/c3ccccc3)CC2)cc1`, for which the CC50 at 96 h turned out to be 17 µM.
With `CN1C=C(/N=N/c2cccc(Cl)c2)CCC1`, the half-maximal cytotoxic concentration (CC50) at 96 h is > 100 µM.
`Cc1ccc(/N=N/C=C2\CCCN2C)cc1`: the CC50 at 96 h is > 100 µM.
Turning to `FC(F)(F)c1cc(/N=N\C2=C3CCCCN3CCC2)ccc1Br`, the CC50 at 96 h worked out at 34 µM.
Take `Clc1cccc(/N=N\C2=C3CCCCN3CCC2)c1`: the CC50 at 96 h stood at 16 µM.
On the same count and under the same terms, the result for `CN1C=C(/N=N/c2ccc(F)c(C(F)(F)F)c2)CCC1` reads > 100 µM; that for `C(/N=N/c1ccccc1)=C1/CCCN1Cc1ccccc1`, 22 µM.

System in a further series: not listed separately
The series can be described thus: Cytotoxicity against mock-infected MDBK cells assessed as reduction in cell viability after 96 hrs by MTT assay. The format is cell-based, Bos taurus. The conditions noted are these: cattle. In outline: (§1)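 Cytotoxicity run in parallel with the antiviral assays. MDBK seeded at 6 × 10^5 and BHK at 1 × 10^6 cells/mL in maintenance medium with or without serial compound dilutions. Incubated 48–96 h at 37 °C, 5% CO2, then viability read by MTT. CC50 is the concentration reducing mock-infected cell viability by 50%.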
For `Fc1ccc(N2CCN(/C=C/N=N/c3ccccc3)CC2)cc1`, the CC50 at 96 h worked out at 13 µM.
In the case of `CN1C=C(/N=N/c2cccc(Cl)c2)CCC1`, the CC50 at 96 h is 87 µM.
`Cc1ccc(/N=N/C=C2\CCCN2C)cc1`: the CC50 at 96 h was > 100 µM.
On the same count and under the same terms, the result for `FC(F)(F)c1cc(/N=N\C2=C3CCCCN3CCC2)ccc1Br` reads > 100 µM; that for `Clc1cccc(/N=N\C2=C3CCCCN3CCC2)c1`, 20 µM; that for `CN1C=C(/N=N/c2ccc(F)c(C(F)(F)F)c2)CCC1`, > 100 µM.
Consider `C(/N=N/c1ccccc1)=C1/CCCN1Cc1ccccc1`, for which the cytotoxic concentration (CC50) at 96 h is 74 µM.

In the next series the test system is Bovine viral diarrhea virus 1. The experiment in a line: Antiviral activity against BVDV infected in MDBK cells assessed as protection against virus-induced cytopathogenicity after 4 days by MTT assay. The format is functional, organism-based. The conditions noted are these: Bovine viral diarrhea virus isolates and strains, 96 h. A digest of the protocol: (§2)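 MDBK (BVDV) or BHK-21 (YFV) cells were seeded at 3 × 10^4 or 5 × 10^4 cells/well respectively and grown overnight to confluent monolayers at 37 °C in 5% CO2. Monolayers were infected at m.o.i. 0.01 in serum-free medium. After 1 h, MEM Earle's with 1% FCS was added, with or without serial compound dilutions. After 3–4 days at 37 °C, viability was read by MTT. EC50 was taken as 50% protection from virus-induced cytopathogenicity.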
In general terms: Protection from cytopathic effect is a common read-out in antiviral testing.
`Fc1ccc(N2CCN(/C=C/N=N/c3ccccc3)CC2)cc1`: the EC50 was > 13 µM.
As for `CN1C=C(/N=N/c2cccc(Cl)c2)CCC1`, the EC50 came to 12 µM.
With `Cc1ccc(/N=N/C=C2\CCCN2C)cc1`, the EC50 stood at 20 µM.
Consider `FC(F)(F)c1cc(/N=N\C2=C3CCCCN3CCC2)ccc1Br`, for which the EC50 came out at 61 µM.
Take `Clc1cccc(/N=N\C2=C3CCCCN3CCC2)c1`: the EC50 was > 20 µM.
Same read-out and setting: the result for `CN1C=C(/N=N/c2ccc(F)c(C(F)(F)F)c2)CCC1` reads > 100 µM.
Same read-out and setting: the result for `C(/N=N/c1ccccc1)=C1/CCCN1Cc1ccccc1` reads > 74 µM.

System in another series: not listed separately
The series can be described thus: Cytotoxicity against mock-infected BHK cells assessed as reduction in cell viability after 96 hrs by MTT assay. The format is cell-based, Mesocricetus auratus. Particulars: hamster. In outline: as §1
For the compound `Fc1ccc(N2CCN(/C=C/N=N/c3ccccc3)CC2)cc1`, the CC50 at 96 h was found to be 50 µM.
As for `CN1C=C(/N=N/c2cccc(Cl)c2)CCC1`, the CC50 at 96 h was found to be 85 µM.
The same measure, in the same setting: for `Cc1ccc(/N=N/C=C2\CCCN2C)cc1` the value was > 100 µM.
Take `FC(F)(F)c1cc(/N=N\C2=C3CCCCN3CCC2)ccc1Br`: the CC50 at 96 h was > 100 µM.
On to `Clc1cccc(/N=N\C2=C3CCCCN3CCC2)c1`, for which the CC50 at 96 h amounted to 46 µM.
Consider `CN1C=C(/N=N/c2ccc(F)c(C(F)(F)F)c2)CCC1`, for which the CC50 at 96 h worked out at 80 µM.
Regarding `C(/N=N/c1ccccc1)=C1/CCCN1Cc1ccccc1`, the CC50 at 96 h was 31 µM.

A further series deals with Yellow fever virus. The series can be described thus: Antiviral activity against YFV infected in BHK21 cells assessed as protection against virus-induced cytopathogenicity after 4 days by MTT assay. Format: functional, organism-based. Particulars: BHK-21, 96 h. A digest of the protocol:
as §2
Turning to `Fc1ccc(N2CCN(/C=C/N=N/c3ccccc3)CC2)cc1`, the EC50 amounted to 20 µM.
For `CN1C=C(/N=N/c2cccc(Cl)c2)CCC1`, the EC50 was > 85 µM.
For `Cc1ccc(/N=N/C=C2\CCCN2C)cc1`, the half-maximal effective concentration (EC50) is > 100 µM.
For `FC(F)(F)c1cc(/N=N\C2=C3CCCCN3CCC2)ccc1Br`, the EC50 came to 80 µM.
On the same count and under the same terms, the result for `Clc1cccc(/N=N\C2=C3CCCCN3CCC2)c1` reads > 46 µM.
As for `CN1C=C(/N=N/c2ccc(F)c(C(F)(F)F)c2)CCC1`, the EC50 is > 80 µM.
Consider `C(/N=N/c1ccccc1)=C1/CCCN1Cc1ccccc1`, for which the EC50 is > 31 µM.

System in a further series: not listed separately
The series can be described thus: Cytotoxicity against mock-infected african green monkey Vero76 cells assessed as reduction in cell viability after 96 hrs by MTT assay. The conditions noted are these: chlorocebus sabaeus. The format is cell-based, Vero.
For `Fc1ccc(N2CCN(/C=C/N=N/c3ccccc3)CC2)cc1`, the CC50 at 96 h was 35 µM.
As to `CN1C=C(/N=N/c2cccc(Cl)c2)CCC1`, the CC50 at 96 h came to 75 µM.
On the same count and under the same terms, the result for `Cc1ccc(/N=N/C=C2\CCCN2C)cc1` reads > 100 µM.
On to `FC(F)(F)c1cc(/N=N\C2=C3CCCCN3CCC2)ccc1Br`, for which the CC50 at 96 h was found to be 100 µM.
For the compound `Clc1cccc(/N=N\C2=C3CCCCN3CCC2)c1`, the half-maximal cytotoxic concentration (CC50) at 96 h came out at 60 µM.
In the case of `CN1C=C(/N=N/c2ccc(F)c(C(F)(F)F)c2)CCC1`, the CC50 at 96 h stood at 70 µM.
As to `C(/N=N/c1ccccc1)=C1/CCCN1Cc1ccccc1`, the CC50 at 96 h turned out to be 87 µM.

The subject of another series is Coxsackievirus B2. The series can be described thus: Antiviral activity against CVB2 infected in Vero76 cells assessed as reduction in virus plaque formation after 4 days by MTT assay. Format: functional, organism-based. Particulars: Enterovirus B, Vero 76, 96 h.
Turning to `Fc1ccc(N2CCN(/C=C/N=N/c3ccccc3)CC2)cc1`, the EC50 was determined as 5 µM.
For `CN1C=C(/N=N/c2cccc(Cl)c2)CCC1`, the EC50 is 34 µM.
With `Cc1ccc(/N=N/C=C2\CCCN2C)cc1`, the EC50 was 60 µM.
For the compound `FC(F)(F)c1cc(/N=N\C2=C3CCCCN3CCC2)ccc1Br`, the EC50 amounted to 42 µM.
Regarding `Clc1cccc(/N=N\C2=C3CCCCN3CCC2)c1`, the EC50 amounted to 22 µM.
For `CN1C=C(/N=N/c2ccc(F)c(C(F)(F)F)c2)CCC1`, the 50% effective concentration (EC50) amounted to 35 µM.
For the compound `C(/N=N/c1ccccc1)=C1/CCCN1Cc1ccccc1`, the EC50 was found to be 16 µM.

A further series relates to Respiratory syncytial virus. The experiment in a line: Antiviral activity against RSV infected in Vero76 cells assessed as reduction in virus plaque formation after 4 days by MTT assay. Format: functional, organism-based. The conditions noted are these: human respiratory syncytial virus, Vero 76, 96 h.
For the compound `Fc1ccc(N2CCN(/C=C/N=N/c3ccccc3)CC2)cc1`, the EC50 was 9 µM.
For the compound `CN1C=C(/N=N/c2cccc(Cl)c2)CCC1`, the EC50 was found to be 40 µM.
Turning to `Cc1ccc(/N=N/C=C2\CCCN2C)cc1`, the EC50 was > 100 µM.
`FC(F)(F)c1cc(/N=N\C2=C3CCCCN3CCC2)ccc1Br`: the EC50 is > 100 µM.
With `Clc1cccc(/N=N\C2=C3CCCCN3CCC2)c1`, the concentration for a half-maximal effect (EC50) was found to be 18 µM.
`CN1C=C(/N=N/c2ccc(F)c(C(F)(F)F)c2)CCC1`: the EC50 is > 70 µM.
For the compound `C(/N=N/c1ccccc1)=C1/CCCN1Cc1ccccc1`, the EC50 came to 30 µM.

Another series deals with Poliovirus 1. The experiment in a line: Antiviral activity against Sb1 virus infected in Vero76 cells assessed as reduction in virus plaque formation after 4 days by MTT assay. Format: functional, organism-based. The conditions noted are these: Enterovirus C, Sabin, Vero 76, 96 h.
`Fc1ccc(N2CCN(/C=C/N=N/c3ccccc3)CC2)cc1`: the concentration for a half-maximal effect (EC50) is > 35 µM.
Same read-out and setting: for `CN1C=C(/N=N/c2cccc(Cl)c2)CCC1` the value was > 75 µM.
Same read-out and setting: the result for `Cc1ccc(/N=N/C=C2\CCCN2C)cc1` reads > 100 µM; that for `FC(F)(F)c1cc(/N=N\C2=C3CCCCN3CCC2)ccc1Br`, 25 µM.
Turning to `Clc1cccc(/N=N\C2=C3CCCCN3CCC2)c1`, the concentration for a half-maximal effect (EC50) was > 60 µM.
In the case of `CN1C=C(/N=N/c2ccc(F)c(C(F)(F)F)c2)CCC1`, the concentration for a half-maximal effect (EC50) is > 70 µM.
On to `C(/N=N/c1ccccc1)=C1/CCCN1Cc1ccccc1`, for which the EC50 was > 87 µM.

Another series relates to Human alphaherpesvirus 1. The series can be described thus: Antiviral activity against HSV1 infected in Vero76 cells assessed as reduction in virus plaque formation after 4 days by MTT assay. Format: functional, organism-based. The conditions noted are these: Human alphaherpesvirus 1, Vero 76, 96 h.
With `FC(F)(F)c1cc(/N=N\C2=C3CCCCN3CCC2)ccc1Br`, the 50% effective concentration (EC50) is 25 µM.

Another series concerns Human immunodeficiency virus 1. The series can be described thus: Antiviral activity against HIV1 infected in MT4 cells assessed as virus-induced cytopathogenicity after 4 days.
Settings: not given
The format is functional, organism-based.
In the case of `Fc1ccc(N2CCN(/C=C/N=N/c3ccccc3)CC2)cc1`, the outcome was inactive.
`CN1C=C(/N=N/c2cccc(Cl)c2)CCC1`: the outcome was inactive.
`Cc1ccc(/N=N/C=C2\CCCN2C)cc1`: the outcome was inactive.
On the same count and under the same terms, for `FC(F)(F)c1cc(/N=N\C2=C3CCCCN3CCC2)ccc1Br` the value was “inactive”.
As for `Clc1cccc(/N=N\C2=C3CCCCN3CCC2)c1`, the result was inactive.
In the case of `CN1C=C(/N=N/c2ccc(F)c(C(F)(F)F)c2)CCC1`, the result was inactive.
Regarding `C(/N=N/c1ccccc1)=C1/CCCN1Cc1ccccc1`, the result was inactive.

For a further series, the system named is Vaccinia virus. The series can be described thus: Antiviral activity against VV infected in Vero76 cells assessed as reduction in virus plaque formation after 4 days by MTT assay. Format: functional, organism-based. Particulars: Orthopoxvirus vaccinia; Vero 76.
Regarding `Fc1ccc(N2CCN(/C=C/N=N/c3ccccc3)CC2)cc1`, the result was inactive.
As to `CN1C=C(/N=N/c2cccc(Cl)c2)CCC1`, the outcome was inactive.
With `Cc1ccc(/N=N/C=C2\CCCN2C)cc1`, the outcome was inactive.
On to `FC(F)(F)c1cc(/N=N\C2=C3CCCCN3CCC2)ccc1Br`, for which the outcome was inactive.
The same measure, in the same setting: for `Clc1cccc(/N=N\C2=C3CCCCN3CCC2)c1` the value was “inactive”.
On the same count and under the same terms, the result for `CN1C=C(/N=N/c2ccc(F)c(C(F)(F)F)c2)CCC1` reads “inactive”; that for `C(/N=N/c1ccccc1)=C1/CCCN1Cc1ccccc1`, “inactive”.

For a further series, the system named is Vesicular stomatitis virus. The series can be described thus: Antiviral activity against VSV infected in Vero76 cells assessed as reduction in virus plaque formation after 4 days by MTT assay. The format is functional, organism-based. The conditions noted are these: Vero 76.
With `Fc1ccc(N2CCN(/C=C/N=N/c3ccccc3)CC2)cc1`, the result was inactive.
Take `CN1C=C(/N=N/c2cccc(Cl)c2)CCC1`: the outcome was inactive.
As to `Cc1ccc(/N=N/C=C2\CCCN2C)cc1`, the outcome was inactive.
On to `FC(F)(F)c1cc(/N=N\C2=C3CCCCN3CCC2)ccc1Br`, for which the result was inactive.
For the compound `Clc1cccc(/N=N\C2=C3CCCCN3CCC2)c1`, the result was inactive.
In the case of `CN1C=C(/N=N/c2ccc(F)c(C(F)(F)F)c2)CCC1`, the outcome was inactive.
The same measure, in the same setting: the result for `C(/N=N/c1ccccc1)=C1/CCCN1Cc1ccccc1` reads “inactive”.

Source of the values: ChEMBL document CHEMBL1144182, “Antimicrobial and cytotoxic arylazoenamines. Part III: antiviral activity of selected classes of arylazoenamines” (Bioorg Med Chem, 2008).
